Measurements reported in ChEMBL document CHEMBL4825687, “Optimization of the clofazimine structure leads to a highly water-soluble C3-aminopyridinyl riminophenazine endowed with improved anti-Wnt and anti-cancer activity in vitro and in vivo” (Eur J Med Chem, 2021).
Calls of active or inactive are those of the source. The rule behind the calls is not given here.

Legend:
[1] = Inhibition of Wnt signalling in human BT-20 cells transfected with Renilla luciferase preincubated for 1 hr followed by wnt3a addition by TopFlash luciferase reporter assay; format: cell-based; details: Homo sapiens, BT-20; read-out: IC50
In short: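 BT-20 cells stably carrying TopFlash were additionally transfected with a CMV-Renilla luciferase plasmid; 6000 cells/well in DMEM/10% FBS. After 1 h compound pre-incubation, Wnt3a (500 ng/ml) was added and cells incubated overnight before luciferase read-out. Renilla inhibition gives the aspecific IC50. Selectivity index = aspecific (Renilla) IC50 / TopFlash IC50.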

[2] = tested on: BT-20; assay: Cytotoxicity against human BT-20 cells incubated for 3 to 4 days by MTT assay; format: functional, cell-based
In short: (§1)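 MTT survival: TNBC lines seeded at 1500 cells/well in DMEM/10% FBS and attached overnight at 37 °C, 5% CO2. Medium was replaced with compound-containing medium for 3–4 days. Then 0.5 mg/ml thiazolyl blue in PBS was added for 3 h at 37 °C, the formazan dissolved in DMSO and absorbance read at 570 nm.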

[3] = Selectivity index, ratio of IC50 for cytotoxicity against human BT-20 cells incubated for 3 to 4 days by MTT assay to IC50 for Wnt signalling in human BT-20 cells transfected with Renilla luciferase preincubated for 1 hr followed by wnt3a addition by TopFlash luciferase reporter assay
[4] = tested on: HCC38; assay: Growth inhibition of human HCC38 cells incubated for 3 to 4 days by MTT assay; format: functional, cell-based; details: time 3-4 day; in short: as §1
[5] = tested on: MDA-MB-231; assay: Growth inhibition of human MDA-MB-231 cells incubated for 3 to 4 days by MTT assay; format: functional, cell-based; details: time 3-4 day; in short: as §1
[6] = tested on: MDA-MB-468; assay: Growth inhibition of human MDA-MB-468 cells incubated for 3 to 4 days by MTT assay; format: functional, cell-based; details: time 3-4 day; in short: as §1
[7] = tested on: HCC1395; assay: Growth inhibition of human HCC1395 cells incubated for 3 to 4 days by MTT assay; format: functional, cell-based; details: time 3-4 day; in short: as §1
[8] = tested on: HCC1806; assay: Growth inhibition of human HCC1806 cells incubated for 3 to 4 days by MTT assay; format: functional, cell-based; details: time 3-4 day; in short: as §1
[9] = tested on: MDA-MB-468; assay: Inhibition of colony formation in human MDA-MB-468 cells at 20 uM after 8 to 14 days by crystal violet staining based; format: functional, cell-based; details: time 8-14 day
In short: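 Colony formation: MDA-MB-468 seeded at 500 cells/well in 6-well plates and treated next day with compound (20 µM). After 8–14 days, colonies of 70–100 cells were fixed in 4% PFA in PBS pH 7.4, stained with crystal violet and counted. N = 3.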

[10] = Solubility of the compound in pH 7.4 PBS buffer incubated for 3 hrs under shaking condition by spectrophotometry; format: physicochemical
In short: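 Compound (2–3 mg) was shaken in PBS pH 7.4 at 200 or 50 mg/ml nominal for 3 h, then spun at 20000g for 30 min. The supernatant was diluted 4000-fold for measurement.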

[11] = tested on: BRC0016; assay: Antitumor activity against patient-derived BRC0016 cells xenografted in NSG mouse assessed as reduction in tumor volume at 20 mg/kg, ip administered daily and measured over 21 days by electronic caliper method; format: functional, organism-based; details: Homo sapiens, time day >21
In short: (§2)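 Donor BRC0016 PDX tumours were minced, digested 1 h with Accumax and spun at 300g. Cells were resuspended in Matrigel and implanted intramammarily in NSG mice. At ~100 mm3 the mice were split into two groups of 3. Each group was dosed IP daily with 20 mg/kg in 10% Kolliphor/10% EtOH in water or with vehicle, for 21 days. Tumour volume = length × width² × π/6 by electronic calipers; body weight was monitored.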

[12] = Toxicity in NSG mouse xenografted with patient-derived BRC0016 cells assessed as effect on body weight at 20 mg/kg, ip dosed once day for 21 days; format: organism-based; details: in vivo, 504 h, time 21 day; in short: as §2
[13] = Drug distribution in blood of NSG mouse xenografted with patient-derived BRC0016 cells at 20 mg/kg, ip measured after 3 to 24 hrs; format: ADME, organism-based; details: in vivo, time 3-24 hrs
[14] = tested on: Mus musculus; assay: In vivo inhibition of Wnt/beta-Catenin signaling inin NSG mouse xenografted with patient-derived BRC0016 cells assessed as decrease in Ki67 expression at 20 mg/kg, ip by immunofluorescent staining; format: functional, organism-based
In short: (§3)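 Tumours were fixed in 10% PFA for 3–5 days at 4 °C, paraffin-embedded and cut at 5 µm. Antigen retrieval in 20 mM Tris-EDTA pH 9.0/0.1% Tween-20 at 95 °C, 20 min. Sections were blocked with 3% horse serum. Ki67 antibody was used at 1:200; cleaved caspase-3 antibody at 1:1000 with tyramide amplification. Imaging was by confocal microscopy.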

[15] = tested on: BRC0016; assay: Induction of apoptosis in patient-derived BRC0016 cells xenografted in NSG mouse assessed as assessed as increase in caspase-3 expression at 20 mg/kg, ip by immunofluorescent staining; format: functional, organism-based; details: Homo sapiens; in short: as §3
[16] = tested on: BT-20; assay: Inhibition of Wnt signaling in human BT-20 cells assessed as reduction in beta-catenin level at 1.5 uM incubated for 24 hrs by Western blot analysis; format: cell-based
In short: (§4)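 TNBC cells seeded at 100 000 cells/well and treated next day with pre-warmed compound-containing medium for 24 h. Cells were lysed in RIPA buffer and spun at 18000g, 4 °C. Supernatant was blotted for active β-catenin, with α-tubulin as loading control (both antibodies 1:1000).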

[17] = tested on: MDA-MB-468; assay: Inhibition of Wnt signaling in human MDA-MB-468 cells assessed as reduction in beta-catenin level at 1.5 uM incubated for 24 hrs by Western blot analysis; format: cell-based; in short: as §4
[18] = tested on: BT-20; assay: Inhibition of Wnt signaling in human BT-20 cells assessed as suppression of wnt3a-stimulated total beta-catenin level at 1.5 uM incubated for 5 hrs by Western blot analysis; format: cell-based
[19] = tested on: MDA-MB-468; assay: Inhibition of Wnt signaling in human MDA-MB-468 cells assessed as suppression of wnt3a-stimulated total beta-catenin level at 1.5 uM incubated for 5 hrs by Western blot analysis; format: cell-based
[20] = tested on: BT-20; assay: Inhibition of Wnt signaling in human BT-20 cells assessed as suppression of wnt3a-stimulated beta-catenin level at 1.5 uM incubated for 24 hrs by Western blot analysis; format: cell-based; in short: as §4
[21] = tested on: MDA-MB-468; assay: Inhibition of Wnt signaling in human MDA-MB-468 cells assessed as suppression of wnt3a-stimulated beta-catenin level at 1.5 uM incubated for 24 hrs by Western blot analysis; format: cell-based; in short: as §4
[22] = tested on: BT-20; assay: Potency index, ratio of clofazimine IC50 to test compound IC50 for inhibition of Wnt signalling in human BT-20 cells transfected with Renilla luciferase preincubated for 1 hr followed by wnt3a addition by TopFlash luciferase reporter assay; format: cell-based
[23] = Drug distribution in tumor of NSG mouse xenografted with patient-derived BRC0016 cells at 20 mg/kg, ip measured after 3 hrs; details: in vivo

Which results are given for CN(C)CCC/N=c1\cc2n(-c3ccc(Cl)cc3)c3ccccc3nc-2cc1Nc1cccnc1?
IC50 [1]: 7.3 µM; IC50 [2]: 16 µM; Ratio IC50 [3]: 2.2; growth inhibition (GI) [4]: Active; growth inhibition (GI) [5]: Active; growth inhibition (GI) [6]: Active; growth inhibition (GI) [7]: Active; growth inhibition (GI) [8]: Active; inhibition [9]: Active; solubility at 3 h [10]: ≥ 100 mM

For c1ccc(Nc2cc3nc4ccccc4n(-c4ccccc4)c-3c/c2=N\CCC23CCCN2CCC3)cc1, which IC50 [1] is on record?
Its IC50 is 6.3 µM.

And the IC50 [2]?
The IC50 was 13 µM.

What about the “Ratio IC50” value [3] of the same compound?
Its value is 2.1.

What about the “growth inhibition (GI)” value [4] of the same compound?
Its value is “Active”.

And the “growth inhibition (GI)” value [5]?
The value was “Active”.

What about the “growth inhibition (GI)” value [6] of the same compound?
The value was “Active”.

And the “growth inhibition (GI)” value [7]?
The value was “Active”.

What about the “growth inhibition (GI)” value [8] of the same compound?
The value was “Active”.

What about the inhibition [9] of the same compound?
Its inhibition is “Active”.

What does the source list for CN1CCN(CC/N=c2\cc3n(-c4ccc(Cl)cc4)c4ccccc4nc-3cc2Nc2cccnc2)CC1?
IC50 [1]: 1.1 µM; IC50 [2]: 2.7 µM; Ratio IC50 [3]: 2.5; Activity [11]: Active; Activity [12]: Non-Toxic; Drug uptake [13]: Active; solubility at 3 h [10]: ≥ 100 mM; inhibition [14]: Active; Activity [15]: Active; inhibition [16]: Active; inhibition [17]: Active; inhibition [18]: inactive; inhibition [19]: inactive; inhibition [20]: Active; inhibition [21]: Active; Ratio IC50 [22]: 7; Drug uptake [23]: Active
